From the EternaBench riboswitch data

Test system: MS2 coat protein
Assay: apparent Kd, MS2 coat protein; higher = weaker binding; RNA-MaP array; FMN 200 µM where present
Method in brief: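 The titrant was SNAP-549-labelled MS2 coat protein, run from 0.7 or 1.5 nM in doubling steps to 3 µM. It was applied to designs transcribed by stalled E. coli RNA polymerase on Illumina sequencing-chip clusters, without ligand first and then with constant ligand, in 100 mM Tris-HCl pH 7.5, 80 mM KCl, 4 mM MgCl2, BSA, DTT, yeast tRNA and Tween-20. The apparent Kd is the median of filtered per-cluster binding-curve fits, with green signal normalised to red-channel RNA signal and control-cluster median Fmax.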

[1] = designed as: OFF switch for flavin mononucleotide, no ligand
[2] = ligand present: flavin mononucleotide, designed as: OFF switch for flavin mononucleotide
[3] = designed as: ON switch for flavin mononucleotide, no ligand
[4] = ligand present: flavin mononucleotide, designed as: ON switch for flavin mononucleotide

| Sequence | apparent Kd [1] | apparent Kd [2] | apparent Kd [3] | apparent Kd [4] |
| --- | --- | --- | --- | --- |
| GGAAAUUAGCAAGGAUAUCGGCUCACUAUAACUUUAUGCCCUAGGACAUGAGGAUCACCCAUGUACGAGAAGGUGCUAACUACA | 28.9 nM | 30.7 nM |  |  |
| AUUAUGACCGAGUUAUAACUCUAAACAUGAGGAUCACCCAUGUAGGAUAUCAGCACGAUAAGUGCUGAGAAGGACAUCUCGGUC | 16.4 nM | 18.1 nM |  |  |
| GUGUACAGAGGAUAUACAUAAGCUAGGAAACUAGCAUCCUCACAUGAGGAUCACCCAUGUAGAAGGCUGUACAC | 305 nM | 19.6 nM |  |  |
| AAUGAGCAGUAGAAGGCAUGUCUACGGACAUGAGGAUCACCCAUGUAGUGAAUCCGAAAGGAGCAUGAGGAUAUACUGCUCUAA |  |  | 143 nM | 27.3 nM |
| AAAAGACAUGAGGAUCACCCAUGUAAAGACAUAGGAGGAUAUGUCUUGAAAAAAGACUUGACAGAAGGCCUUUGUC |  |  | 23.8 nM | 20.8 nM |
| AUAGAAGACUAGAAGGACCUAGUUGUAUAUUGUCGAGGUAUAUAGUUAGGUAGGAUAUGGGACAUGAGGAUCACCCAUGUCUUG |  |  | 8.51 nM | 7.75 nM |
| UUUAAUCGAAACAUGAGGAUCACCCAUGUGUUGUAAUUAACAUAGGAUAUUUGUAUACUUUUGUAAAAGAAGGAUGAUAAUACU |  |  | 17.1 nM | 13.6 nM |
| AGCCGGGCCCAGAAGGUGCCAGCGAGAGCUGCACAUGAGGAUCACCCAUGUUGUCGGUGACGACGCAAGGAUAUGGGCCCGGCU |  |  | 22.7 nM | 7.17 nM |
| GGAUAUGACAGAGGAUAUACGUGCUAGAGAUACUAGCAAAAUUUCCUCACAUGAGGAUCACCCAUGUAGAAGGCUGUCCUAUCG | 16.3 nM | 275 nM |  |  |
| GUUGCUUAUGAGAAGGCGAUCAUGAAACAUGAUCGAGGAUAUCAUGUAAACAUGAGGAUCACCCAUGUAUGGGUAUUAUGCAGC |  |  | 320 nM | 69.3 nM |
| AACGUGUGAGGAUAUGCCGUGCCCUUCCGGAAGGAGCGGGUGCAGAAGGCACAUGAGGAUCACCCAUGUCGGCA | 33.9 nM | 49.8 nM |  |  |
| GUCAGCUCGUGAGGAUAUACAUGUGCUGGAUACAGCACUAAAGUUUUCACAUGAGGAUCACCCAUGUAGAAGGCACGAGCUGAU | 15.3 nM | 33.9 nM |  |  |
| CUCAAGUGAGGAUAUAUACUUCCAUCAUUUGAGAUAGAAGUAUAGAAGGCACAUGAGGAUCACCCAUGUAUAAC | 136 nM | 39.7 nM |  |  |
| UAAUAAUAGUGAGGAUAUAGUUAUUAUAAUAUACUAGAAGGUACACAUGAGGAUCACCCAUGUUUUAUAAUUUGUAAUUUAAAU | 23.2 nM | 20.5 nM |  |  |
| GCGUUGUACGAGAAGGCCAAUACAUGAGGAUCACCCAUGUAAAGUUGUAAUGGAGGAUAUCGAACACAUUCAAUAAUGCAACGC | 8.29 nM | 5.66 nM |  |  |
| GAGUGCUGAGGAUAUACAUGAGGAUCACCCAUGUGCUUCAACUAGGAGACUAGUAUUGGUAGAAGGCAGUACUC | 16.5 nM | 104 nM |  |  |
| AGUCGGCGAGGAUAUACAUGAGGAUCACCCAUGUGAUAGAGUGCACGCGUACGUGUAUGUAGAAGGCGCUGACA | 82 nM | 748 nM |  |  |
| GUGGUACAUGAGGAUCACCCAUGUCAGGAUAUCGCGUGGUUUUUUGCGGCCGCGCGCGCGAGAAGGGACGUCUU | 36.3 nM | 43.3 nM |  |  |
| UUCAUCAAUGAAGGAUAUCUAUGUCCAACAUGAGGAUCACCCAUGUUGAGGAUUACCUAUGUGUAGGAGAAGGUCAAUAUAACU |  |  | 6.53 nM | 5.93 nM |
| GGAGCACACAUUAACAUGAGGAUCACCCAUGUCAAAAGACAUGAGGAUAUGGAUCCGAAAAGGAUCCAGAAGGCAUCGUGCUCC |  |  | 413 nM | 24.7 nM |
